Assay results from ChEMBL document CHEMBL4339192, “De Novo Designed Amphipathic α-Helical Antimicrobial Peptides Incorporating Dab and Dap Residues on the Polar Face To Treat the Gram-Negative Pathogen, Acinetobacter baumannii” (J Med Chem, 2019).
≈ marks a conversion by molar mass, not a printed value. Where a SMILES comes first, the peptide text is derived from it. Bridges are numbered along the chain shown (N, C = ends). [ ]: non-standard residue; d: D form. The star is where a group is joined. dOrn = NCCC[C@@H](N)C(=O)O; X1 = CC[C@H](C)CCCCC(=O)*; Dab = NCC[C@H](N)C(=O)O

Key:
Type in all cases: functional
Acinetobacter baumannii [1] = assay: Antibacterial activity against Acinetobacter baumannii 649 measured after 24 hrs by microtiter dilution method; settings: Acinetobacter baumannii, 649, 24 h
Summary of the method: (§1)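 Broth microdilution in Mueller-Hinton (MH) medium. […] Plates were incubated 24 h at 37 °C. MIC was the lowest peptide concentration that inhibited growth, based on three sets of replicates.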

Acinetobacter baumannii [2] = assay: Antibacterial activity against polymyxin B/colistin-resistant Acinetobacter baumannii M89963 measured after 24 hrs by microtiter dilution method; summary of the method: as §1
Acinetobacter baumannii [3] = assay: Antibacterial activity against polymyxin B/colistin-resistant Acinetobacter baumannii M89955 measured after 24 hrs by microtiter dilution method; summary of the method: as §1
Acinetobacter baumannii [4] = assay: Antibacterial activity against polymyxin B/colistin-resistant Acinetobacter baumannii M89953 measured after 24 hrs by microtiter dilution method; summary of the method: as §1
Acinetobacter baumannii [5] = assay: Antibacterial activity against polymyxin B/colistin-resistant Acinetobacter baumannii M89951 measured after 24 hrs by microtiter dilution method; summary of the method: as §1
Acinetobacter baumannii [6] = assay: Antibacterial activity against polymyxin B/colistin-resistant Acinetobacter baumannii M89949 measured after 24 hrs by microtiter dilution method; summary of the method: as §1
Acinetobacter baumannii [7] = assay: Antibacterial activity against polymyxin B/colistin-resistant Acinetobacter baumannii M89941 measured after 24 hrs by microtiter dilution method; summary of the method: as §1
Acinetobacter baumannii [8] = assay: Antibacterial activity against Acinetobacter baumannii 649 measured after 24 hrs in presence of 25% human serum by microtiter dilution method; settings: Acinetobacter baumannii, 649, 24 h
Summary of the method: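 Blood strain 649 was tested by MH broth microdilution with and without 25% (v/v) human serum added to the medium. The test used a final inoculum of 5 × 10^5 cfu/mL and incubation at 37 °C. The ratio is the MIC in serum over the MIC in MH alone.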

Acinetobacter baumannii [9] = assay: Antibacterial activity against polymyxin B/colistin-resistant Acinetobacter baumannii M89952 measured after 24 hrs by microtiter dilution method; summary of the method: as §1

Row | Compound | MIC (Acinetobacter baumannii [1]) [µM] | MIC (Acinetobacter baumannii [2]; M89963, 24 h) [µM] | MIC (Acinetobacter baumannii [3]; M89955, 24 h) [µM] | MIC (Acinetobacter baumannii [4]; M89953, 24 h) [µM] | MIC (Acinetobacter baumannii [5]; M89951, 24 h) [µM] | MIC (Acinetobacter baumannii [6]; M89949, 24 h) [µM] | MIC (Acinetobacter baumannii [7]; M89941, 24 h) [µM] | MIC (Acinetobacter baumannii [8]) [µM] | MIC (Acinetobacter baumannii [9]; M89952, 24 h) [µM] | MIC (Acinetobacter baumannii [2]) [µM] | MIC (Acinetobacter baumannii [3]) [µM] | MIC (Acinetobacter baumannii [4]) [µM] | MIC (Acinetobacter baumannii [9]) [µM] | MIC (Acinetobacter baumannii [5]) [µM] | MIC (Acinetobacter baumannii [6]) [µM] | MIC (Acinetobacter baumannii [7]) [µM]
1 | CC(=O)N[C@H](CCCCN)C(=O)N[C@H](CC(C)C)C(=O)N[C@H](CCCN)C(=O)N[C@H](CO)C(=O)N[C@H](CC(C)C)C(=O)N[C@H](CC(C)C)C(=O)N[C@H](CCCN)C(=O)N[C@@H](C(=O)N[C@H](CC(C)C)C(=O)N[C@H](CO)C(=O)N[C@H](CCCN)C(=O)N[C@H](C)C(=O)N[C@H](CCCCN)C(=O)N[C@H](C)C(=O)N[C@H](C)C(=O)N[C@H](CCCCN)C(=O)N[C@H](CC(C)C)C(=O)N[C@H](CCCN)C(=O)N[C@@H](C(=O)N[C@H](CC(C)C)C(=O)N[C@H](CC(C)C)C(=O)N[C@H](CCCN)C(=O)N[C@H](C)C(=O)N[C@H](CC(C)C)C(=O)N[C@H](CO)C(=O)N[C@H](CCCN)C(N)=O)[C@H](C)O)[C@H](C)O (Ac-[dK][dL][dOrn][dS][dL][dL][dOrn][dT][dL][dS][dOrn][dA][dK][dA][dA][dK][dL][dOrn][dT][dL][dL][dOrn][dA][dL][dS][dOrn]-NH2) | 0.4 (≈ 1.11 µg/mL) | 0.4 (≈ 1.11 µg/mL) | 0.4 (≈ 1.11 µg/mL) | 0.4 (≈ 1.11 µg/mL) | 0.7 (≈ 1.95 µg/mL) | 0.7 (≈ 1.95 µg/mL) | 0.7 (≈ 1.95 µg/mL) | – | – | – | – | – | – | – | – | –
2 | CC(=O)N[C@H](CCCCN)C(=O)N[C@H](CC(C)C)C(=O)N[C@H](CCCNC(=N)N)C(=O)N[C@H](CO)C(=O)N[C@H](CC(C)C)C(=O)N[C@H](CC(C)C)C(=O)N[C@H](CCCNC(=N)N)C(=O)N[C@@H](C(=O)N[C@H](CC(C)C)C(=O)N[C@H](CO)C(=O)N[C@H](CCCNC(=N)N)C(=O)N[C@H](C)C(=O)N[C@H](CCCCN)C(=O)N[C@H](C)C(=O)N[C@H](C)C(=O)N[C@H](CCCCN)C(=O)N[C@H](CC(C)C)C(=O)N[C@H](CCCNC(=N)N)C(=O)N[C@@H](C(=O)N[C@H](CC(C)C)C(=O)N[C@H](CC(C)C)C(=O)N[C@H](CCCNC(=N)N)C(=O)N[C@H](C)C(=O)N[C@H](CC(C)C)C(=O)N[C@H](CO)C(=O)N[C@H](CCCNC(=N)N)C(N)=O)[C@H](C)O)[C@H](C)O (Ac-[dK][dL][dR][dS][dL][dL][dR][dT][dL][dS][dR][dA][dK][dA][dA][dK][dL][dR][dT][dL][dL][dR][dA][dL][dS][dR]-NH2) | 0.7 (≈ 2.12 µg/mL) | – | 0.7 (≈ 2.12 µg/mL) | 0.7 (≈ 2.12 µg/mL) | 0.7 (≈ 2.12 µg/mL) | – | 1.3 (≈ 3.94 µg/mL) | 1.3 | 0.7 (≈ 2.12 µg/mL) | – | – | – | – | – | – | –
3 | CC[C@H](C)CCCCC(=O)N[C@@H](CCN)C(=O)N[C@H](C(=O)N[C@@H](CCN)C(=O)N[C@H]1CCNC(=O)[C@H]([C@@H](C)O)NC(=O)[C@H](CCN)NC(=O)[C@H](CCN)NC(=O)[C@H](CC(C)C)NC(=O)[C@@H](Cc2ccccc2)NC(=O)[C@H](CCN)NC1=O)[C@@H](C)O (X1-[Dab]T[Dab][Dab][Dab][dF]L[Dab][Dab]T; lactam 4-C) | – | > 25 | > 25 | > 25 | > 25 | > 25 | > 25 | – | > 25 | – | – | – | – | – | – | –
4 | COLISTIN | – | – | – | – | – | – | – | – | – | > 28 | > 28 | > 28 | > 28 | > 28 | > 28 | > 28
